Assay results taken from ChEMBL document CHEMBL3272030, “Synthesis and biological properties of some spin-labeled 9-aminoacridines” (J Med Chem, 1976).
The source made the active and inactive calls. The calls are words filed in the database; no cut-off is given here.

Tests used:
L1210 [1] = assay: Cytotoxicity against mouse L1210 cells assessed as growth inhibition at 1 ug/ml after 24 hrs; assay type: functional
Outline: (§1)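 L1210 leukemia cells seeded at 10^5 cells/ml and grown in static culture in RPMI 1630 medium with fetal calf serum. Drug tested at 0.01–100 µg/ml, with 24 h and 48 h exposures. Read-out is percent inhibition of growth. Assays were run in triplicate, and values are the mean of two separate experiments.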

L1210 [2] = assay: Cytotoxicity against mouse L1210 cells assessed as growth inhibition at 10 ug/ml after 24 hrs; assay type: functional; outline: as §1
L1210 [3] = assay: Cytotoxicity against mouse L1210 cells assessed as growth inhibition at 0.1 ug/ml after 48 hrs; assay type: functional; outline: as §1
[4] = biological target: T1, Bacterial DNA-directed RNA polymerase (Bacteria) (UniProt P0A8V2+P0A7Z4+P0A8T7+P0A800); assay: Stimulation of Escherichia coli DNA-primed RNA polymerase activity using [8-14C]ATP at 200 ug/ml by scintillation counting; assay type: protein-complex assay
T1 sequence (P0A7Z4 whole entry partner): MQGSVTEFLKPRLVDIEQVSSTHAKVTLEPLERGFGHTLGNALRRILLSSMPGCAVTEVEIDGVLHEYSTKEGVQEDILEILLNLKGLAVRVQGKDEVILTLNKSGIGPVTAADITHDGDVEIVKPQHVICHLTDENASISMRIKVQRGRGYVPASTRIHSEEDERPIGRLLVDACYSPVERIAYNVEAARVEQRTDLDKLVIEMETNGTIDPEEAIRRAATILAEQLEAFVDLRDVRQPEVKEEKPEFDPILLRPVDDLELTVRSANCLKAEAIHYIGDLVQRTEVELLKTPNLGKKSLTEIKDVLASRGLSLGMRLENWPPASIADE
T1 sequence (P0A800 2-91 partner limits assumed): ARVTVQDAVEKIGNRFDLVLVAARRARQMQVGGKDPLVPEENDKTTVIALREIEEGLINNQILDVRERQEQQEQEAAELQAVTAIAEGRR
T1 sequence (P0A8T7 whole entry partner): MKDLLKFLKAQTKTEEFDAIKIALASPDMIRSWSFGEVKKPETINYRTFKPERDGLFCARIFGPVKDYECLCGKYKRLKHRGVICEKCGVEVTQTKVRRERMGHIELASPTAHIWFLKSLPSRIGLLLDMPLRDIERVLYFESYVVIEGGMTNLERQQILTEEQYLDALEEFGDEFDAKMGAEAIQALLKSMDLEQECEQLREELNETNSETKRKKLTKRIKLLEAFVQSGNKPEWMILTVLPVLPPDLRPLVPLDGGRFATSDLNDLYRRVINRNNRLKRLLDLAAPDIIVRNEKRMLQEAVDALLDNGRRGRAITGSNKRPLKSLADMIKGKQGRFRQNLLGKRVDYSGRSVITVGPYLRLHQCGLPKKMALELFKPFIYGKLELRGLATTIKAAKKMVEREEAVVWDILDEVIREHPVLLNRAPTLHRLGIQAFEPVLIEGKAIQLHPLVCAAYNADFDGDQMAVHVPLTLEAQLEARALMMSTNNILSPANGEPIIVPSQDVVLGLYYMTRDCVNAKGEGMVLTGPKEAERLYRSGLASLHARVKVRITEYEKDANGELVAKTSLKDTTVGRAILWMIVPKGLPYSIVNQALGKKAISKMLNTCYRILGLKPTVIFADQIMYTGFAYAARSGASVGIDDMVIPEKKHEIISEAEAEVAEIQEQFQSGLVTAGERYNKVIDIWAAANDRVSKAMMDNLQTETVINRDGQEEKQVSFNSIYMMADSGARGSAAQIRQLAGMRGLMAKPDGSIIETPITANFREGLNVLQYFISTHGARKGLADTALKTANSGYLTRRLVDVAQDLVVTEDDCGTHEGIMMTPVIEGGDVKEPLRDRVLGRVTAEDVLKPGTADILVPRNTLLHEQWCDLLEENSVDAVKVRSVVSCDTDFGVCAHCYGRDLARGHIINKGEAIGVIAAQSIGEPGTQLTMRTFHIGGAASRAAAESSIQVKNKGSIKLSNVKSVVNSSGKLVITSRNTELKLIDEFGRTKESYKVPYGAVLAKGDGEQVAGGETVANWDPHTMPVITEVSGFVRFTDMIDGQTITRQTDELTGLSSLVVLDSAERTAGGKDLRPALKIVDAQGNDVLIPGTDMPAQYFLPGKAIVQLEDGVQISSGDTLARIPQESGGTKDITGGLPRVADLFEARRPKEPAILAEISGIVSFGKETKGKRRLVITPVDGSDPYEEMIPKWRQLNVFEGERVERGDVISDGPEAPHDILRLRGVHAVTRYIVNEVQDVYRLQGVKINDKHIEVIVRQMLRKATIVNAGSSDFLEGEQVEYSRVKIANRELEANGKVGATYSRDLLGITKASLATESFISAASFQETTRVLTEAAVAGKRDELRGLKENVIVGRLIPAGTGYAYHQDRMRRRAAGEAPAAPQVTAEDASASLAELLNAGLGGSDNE
T1 sequence (P0A8V2 whole entry): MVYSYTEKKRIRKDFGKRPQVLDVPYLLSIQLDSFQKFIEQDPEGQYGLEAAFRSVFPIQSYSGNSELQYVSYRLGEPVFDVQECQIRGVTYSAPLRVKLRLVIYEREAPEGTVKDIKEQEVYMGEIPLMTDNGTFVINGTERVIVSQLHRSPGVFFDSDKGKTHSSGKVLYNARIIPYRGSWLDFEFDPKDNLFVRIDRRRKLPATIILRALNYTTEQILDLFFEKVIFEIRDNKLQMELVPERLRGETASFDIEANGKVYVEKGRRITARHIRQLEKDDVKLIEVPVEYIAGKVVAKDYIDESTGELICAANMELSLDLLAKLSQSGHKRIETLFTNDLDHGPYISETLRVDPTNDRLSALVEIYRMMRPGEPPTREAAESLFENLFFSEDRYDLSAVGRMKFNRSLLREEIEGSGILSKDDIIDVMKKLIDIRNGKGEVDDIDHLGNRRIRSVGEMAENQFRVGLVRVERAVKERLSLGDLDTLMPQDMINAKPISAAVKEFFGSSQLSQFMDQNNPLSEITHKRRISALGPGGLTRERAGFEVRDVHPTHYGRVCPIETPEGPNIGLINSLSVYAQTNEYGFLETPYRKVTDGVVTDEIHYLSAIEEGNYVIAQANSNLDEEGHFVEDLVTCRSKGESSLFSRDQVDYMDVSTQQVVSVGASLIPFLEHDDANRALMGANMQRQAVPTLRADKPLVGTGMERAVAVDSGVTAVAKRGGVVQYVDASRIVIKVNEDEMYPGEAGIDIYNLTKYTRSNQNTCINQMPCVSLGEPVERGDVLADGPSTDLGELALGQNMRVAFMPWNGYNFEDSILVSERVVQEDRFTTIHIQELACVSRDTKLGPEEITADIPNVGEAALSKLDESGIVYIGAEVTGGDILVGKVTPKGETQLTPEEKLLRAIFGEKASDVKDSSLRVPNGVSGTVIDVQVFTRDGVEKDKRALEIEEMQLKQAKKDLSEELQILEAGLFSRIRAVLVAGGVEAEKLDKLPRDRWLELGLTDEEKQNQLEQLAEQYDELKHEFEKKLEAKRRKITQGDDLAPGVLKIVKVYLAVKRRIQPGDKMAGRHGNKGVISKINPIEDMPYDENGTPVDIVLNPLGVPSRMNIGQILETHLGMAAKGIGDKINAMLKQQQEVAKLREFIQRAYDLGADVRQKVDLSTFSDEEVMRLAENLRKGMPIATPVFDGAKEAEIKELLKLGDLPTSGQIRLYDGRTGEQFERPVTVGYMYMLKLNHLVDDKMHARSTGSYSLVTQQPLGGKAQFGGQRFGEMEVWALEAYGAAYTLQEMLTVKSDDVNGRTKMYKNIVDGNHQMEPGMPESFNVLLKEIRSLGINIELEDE
Outline: (§2)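 Commercial E. coli RNA polymerase was used, with calf thymus DNA template (3.65 µg) in 0.125 ml containing Tris-HCl pH 8.0, MgCl2, β-mercaptoethanol, CTP/UTP/GTP (0.019 µmol each) and [8-14C]ATP (0.019 µmol). Compound in DMSO was added before the enzyme; controls received DMSO. Mixtures were incubated 10 min at 37°. Acid-insoluble label was collected by filter-disk assay and counted by liquid scintillation.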

[5] = biological target: T1, Bacterial DNA-directed RNA polymerase (Bacteria); assay: Stimulation of Escherichia coli DNA-primed RNA polymerase activity using [8-14C]ATP at 25 ug/ml by scintillation counting; assay type: protein-complex assay; outline: as §2
L1210 [6] = assay: Cytotoxicity against mouse L1210 cells assessed as growth inhibition at 10 ug/ml after 48 hrs; assay type: functional; outline: as §1
[7] = biological target: T1, Bacterial DNA-directed RNA polymerase (Bacteria); assay: Stimulation of Escherichia coli DNA-primed RNA polymerase activity using [8-14C]ATP at 400 ug/ml by scintillation counting; assay type: protein-complex assay; outline: as §2
[8] = biological target: T1, Bacterial DNA-directed RNA polymerase (Bacteria); assay: Stimulation of Escherichia coli DNA-primed RNA polymerase activity using [8-14C]ATP at 50 ug/ml by scintillation counting; assay type: protein-complex assay; outline: as §2
[9] = biological target: T1, Bacterial DNA-directed RNA polymerase (Bacteria); assay: Stimulation of Escherichia coli DNA-primed RNA polymerase activity using [8-14C]ATP at 100 ug/ml by scintillation counting; assay type: protein-complex assay; outline: as §2
L1210 [10] = assay: Cytotoxicity against mouse L1210 cells assessed as growth inhibition at 0.01 ug/ml after 48 hrs; assay type: functional; outline: as §1
L1210 [11] = assay: Cytotoxicity against mouse L1210 cells assessed as growth inhibition at 100 ug/ml after 48 hrs; assay type: functional; outline: as §1
L1210 [12] = assay: Cytotoxicity against mouse L1210 cells assessed as growth inhibition at 1 ug/ml after 48 hrs; assay type: functional; outline: as §1
L1210 [13] = assay: Cytotoxicity against mouse L1210 cells assessed as growth inhibition at 100 ug/ml after 24 hrs; assay type: functional; outline: as §1
[14] = biological target: T1, Bacterial DNA-directed RNA polymerase (Bacteria); assay: Stimulation of Escherichia coli DNA-primed RNA polymerase activity using [8-14C]ATP by scintillation counting; assay type: protein-complex assay; outline: as §2
Calf thymus DNA [15] = assay: Binding affinity to calf thymus DNA assessed as decrease in DNA sedimentation coefficient at 5.2 x 10^-6 M relative to untreated control; assay type: nucleic-acid assay; settings: Bos taurus
Outline: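 Calf thymus DNA was mixed with compound at 5.2 × 10^-6 M and incubated 30 min at about 22°. Sedimentation was run in an analytical ultracentrifuge at 20°, with UV scanning at 260 nm. Each run included a drug-free DNA control. Sedimentation coefficients were not corrected for density or viscosity.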

L1210 [16] = assay: Cytotoxicity against mouse L1210 cells assessed as growth inhibition at 0.1 ug/ml after 24 hrs; assay type: functional; outline: as §1
L1210 [17] = assay: Cytotoxicity against mouse L1210 cells assessed as growth inhibition at 0.01 ug/ml after 24 hrs; assay type: functional; outline: as §1
[18] = biological target: Bacterial DNA-directed RNA polymerase (Bacteria, UniProt P0A7Z4+P0A800+P0A8T7+P0A8V2); assay: Inhibition of Escherichia coli DNA-primed RNA polymerase activity using [8-14C]ATP by scintillation counting; assay type: protein-complex assay; outline: as §2
Calf thymus DNA [19] = assay: Binding affinity to calf thymus DNA assessed as decrease in DNA sedimentation coefficient at 20 x 10^-6 M relative to untreated control; assay type: nucleic-acid assay; settings: Bos taurus
[20] = biological target: T1, Bacterial DNA-directed RNA polymerase (Bacteria); assay: Inhibition of Escherichia coli DNA-primed RNA polymerase activity using [8-14C]ATP at 400 ug/ml by scintillation counting; assay type: protein-complex assay; design: scale not given: the % may be the effect or the level left; outline: as §2
[21] = biological target: T1, Bacterial DNA-directed RNA polymerase (Bacteria); assay: Inhibition of Escherichia coli DNA-primed RNA polymerase activity using [8-14C]ATP at 200 ug/ml by scintillation counting; assay type: protein-complex assay; design: scale not given: the % may be the effect or the level left; outline: as §2
[22] = biological target: T1, Bacterial DNA-directed RNA polymerase (Bacteria); assay: Inhibition of Escherichia coli DNA-primed RNA polymerase activity using [8-14C]ATP at 25 ug/ml by scintillation counting; assay type: protein-complex assay; design: scale not given: the % may be the effect or the level left; outline: as §2
[23] = biological target: T1, Bacterial DNA-directed RNA polymerase (Bacteria); assay: Inhibition of Escherichia coli DNA-primed RNA polymerase activity using [8-14C]ATP at 50 ug/ml by scintillation counting; assay type: protein-complex assay; design: scale not given: the % may be the effect or the level left; outline: as §2
[24] = biological target: T1, Bacterial DNA-directed RNA polymerase (Bacteria); assay: Inhibition of Escherichia coli DNA-primed RNA polymerase activity using [8-14C]ATP at 100 ug/ml by scintillation counting; assay type: protein-complex assay; design: scale not given: the % may be the effect or the level left; outline: as §2
Calf thymus DNA [25] = assay: Binding affinity to calf thymus DNA by ESR spectrum; assay type: nucleic-acid assay; settings: Bos taurus

Structure (SMILES) | growth inhibition (GI) (L1210 [1]) [%] | growth inhibition (GI) (L1210 [2]) [%] | growth inhibition (GI) (L1210 [3]) [%] | Activity [4] [%] | Activity [5] [%] | growth inhibition (GI) (L1210 [6]) [%] | Activity [7] [%] | Activity [8] [%] | growth inhibition (GI) (L1210 [10]) [%] | growth inhibition (GI) (L1210 [11]) [%] | growth inhibition (GI) (L1210 [12]) [%] | growth inhibition (GI) (L1210 [13]) [%] | Ratio (Calf thymus DNA [15]) | growth inhibition (GI) (L1210 [16]) [%] | growth inhibition (GI) (L1210 [17]) [%] | Activity [20] [%] | Activity [21] [%] | Activity [22] [%] | Activity [23] [%] | Activity [24] [%] | other results
COc1ccc2nc3cc(Cl)ccc3c(NCC3CC(C)(C)N([O])C3(C)C)c2c1 (stereo unspecified) | 6 | 35 | 5 | 102 | 112 | 76 | 107 | 106 | 7 | 74 | 19 | 40 | 1.04 | 0 | 10 |  |  |  |  |  | Activity [9]: 106%; Activity [14]: Dose-dependent effect
CCN(CC)CCCC(C)Nc1c2ccc(Cl)cc2nc2ccc(OC)cc12 (stereo unspecified) [QUINACRINE] |  |  |  |  |  |  |  |  |  |  |  |  |  |  |  |  |  |  |  |  | IC50 [18]: 20 µM
COc1ccc2nc3cc(Cl)ccc3c(NC3CC(C)(C)N([O])C(C)(C)C3)c2n1 | 0 | 0 | 0 | 114 | 108 | 15 | 108 | 110 | 0 | 38 | 0 | 0 | 1.05 | 0 | 0 |  |  |  |  |  | Activity [9]: 110%; Activity [14]: Dose-dependent effect
Nc1ccc2cc3ccc(N)cc3nc2c1 |  |  |  |  |  |  |  |  |  |  |  |  |  |  |  |  |  |  |  |  | Ratio (Calf thymus DNA [19]): 1.13
CC1(C)CC(CNc2c3ccccc3nc3ccccc23)C(C)(C)N1[O] (stereo unspecified) | 12 | 46 | 2 |  |  | 79 |  |  | 3 | 82 | 29 | 48 | 1.08 | 3 | 0 | 10 | 22 | 87 | 70 | 45 | 
CC1(C)CC(Nc2c3ccccc3nc3ccccc23)CC(C)(C)N1[O] | 27 | 49 | 7 |  |  | 84 |  |  | 2 | 87 | 56 | 53 | 1.04 | 1 | 0 | 9 | 21 | 96 | 77 | 36 | 
COc1ccc2nc3cc(Cl)ccc3c(NC3CC(C)(C)N([O])C(C)(C)C3)c2c1 | 9 | 11 | 7 | 125 | 108 | 63 | 116 | 120 | 8 | 78 | 24 | 6 | 1.02 | 12 | 3 |  |  |  |  |  | Activity [9]: 129%; Activity [14]: Dose-dependent effect; Activity (Calf thymus DNA [25]): Active
Nc1c2ccccc2nc2ccccc12 |  |  |  |  |  |  |  |  |  |  |  |  |  |  |  | 1.8 | 4 | 40 | 31 | 31 | 
COc1cc(NS(C)(=O)=O)ccc1Nc1c2ccccc2nc2ccccc12 [AMSACRINE] |  |  |  |  |  |  |  |  |  |  |  |  |  |  |  |  |  |  |  |  | inhibition of growth at 1 µg/mL (L1210 [1]; L1210, 24 h, read-out: GI): 42%; inhibition of growth at 10 µg/mL (L1210 [2]; L1210, 24 h, read-out: GI): 50%; inhibition of growth at 0.1 µg/mL (L1210 [3]; L1210, 48 h, read-out: GI): 75%; inhibition of growth at 10 µg/mL (L1210 [6]; L1210, 48 h, read-out: GI): 87%; inhibition of growth at 0.01 µg/mL (L1210 [10]; L1210, 48 h, read-out: GI): 8%; inhibition of growth at 100 µg/mL (L1210 [11]; L1210, 48 h, read-out: GI): 92%; inhibition of growth at 1 µg/mL (L1210 [12]; L1210, 48 h, read-out: GI): 82%; inhibition of growth at 100 µg/mL (L1210 [13]; L1210, 24 h, read-out: GI): 57%; inhibition of growth at 0.1 µg/mL (L1210 [16]; L1210, 24 h, read-out: GI): 29%; inhibition of growth at 0.01 µg/mL (L1210 [17]; L1210, 24 h, read-out: GI): 6%
CC1(C)CC(NCCCNc2c3ccccc3nc3ccccc23)CC(C)(C)N1[O] | 10 | 56 | 0 |  |  | 87 |  |  | 0 | 86 | 16 | 47 |  | 0 | 0 | 12 | 20 | 71 | 42 | 31 | 
